Laboratory results taken from PMC5800424 (Molecular carcinogenesis, 2016).

Columns and labels:
[1] = tested on: Capan-2; test: MTT proliferation assay, Capan-2 cells; assay type: cell-based; settings: Homo sapiens, Capan-2, 24 h; for IC20: read-out: Approx. IC20; for IC50: read-out: Approx. IC50
In short: (§1)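 Cells were seeded at 4 × 10^3/well in 96-well plates and dosed 24 h later with graded concentrations of test compound for 24 h, with DMSO solvent control. Proliferation was read by modified MTT assay and approximate IC20/IC50 reported; triplicates, three independent experiments. Culture media, all at 37°C/5% CO2, were: BxPC-3 and Capan-2 RPMI/10% FBS; MIA PaCa-2 high-glucose DMEM/10% FBS/5% horse serum; PANC-1 DMEM/10% FBS; HPNE HPNE base medium/5% FBS/EGF.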

[2] = tested on: PANC-1; test: MTT proliferation assay, PANC-1 cells; assay type: cell-based; settings: Homo sapiens, PANC-1, 24 h; for IC20: read-out: Approx. IC20; for IC50: read-out: Approx. IC50
In short: as §1

[3] = tested on: HPNE; test: MTT proliferation assay, HPNE cells; assay type: cell-based; settings: Homo sapiens, 24 h; for IC20: read-out: Approx. IC20; for IC50: read-out: Approx. IC50
In short: as §1

[4] = tested on: MIA PaCa-2; test: MTT proliferation assay, MIA PaCa-2 cells; assay type: cell-based; settings: Homo sapiens, MIA PaCa-2, 24 h; for IC20: read-out: Approx. IC20; for IC50: read-out: Approx. IC50
In short: as §1

[5] = tested on: BxPC-3; test: MTT proliferation assay, BxPC-3 cells; assay type: cell-based; settings: Homo sapiens, BXPC-3, 24 h; for IC20: read-out: Approx. IC20; for IC50: read-out: Approx. IC50
In short: as §1

[6] = tested on: phospho-p65 (pp65); test: Immunoblot analysis of pp65; assay type: cell-based, human; settings: MIA PaCa-2; 24h; GEM 0.5 μM alone or with Nx 20 μg/mL
[7] = tested on: GEM-resistant Capan-2 (GRC) cells; test: Proliferation assay, GEM-resistant Capan-2; assay type: cell-based, human; settings: 24h
In short: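 The resistant Capan-2 line was derived by stepwise nucleoside drug exposure: 5 μM for 4 days, 5 μM for 1 week, 7.5 μM for 1 week, each followed by drug-free recovery, then 10 μM for 4 months. It was kept in RPMI/10% FBS plus drug. Resistant and parental cells were treated with graded doses for 24 h, and proliferation was read by MTT; triplicates, three independent experiments.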

[8] = tested on: p105; test: Immunoblot analysis of p105; assay type: cell-based, human; settings: MIA PaCa-2; 24h; GEM 0.5 μM alone or with Nx 20 μg/mL
In short: (§2)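 MIA PaCa-2 cells were exposed for 24 h to medium alone, test extract (20 μg/mL), nucleoside drug (0.5 μM), or both. They were lysed in 2x SDS buffer with protease and phosphatase inhibitors, run on 10% SDS-PAGE and transferred to nitrocellulose. Blocking was 1 h at RT in 5% milk or 5% BSA/TBST, primary antibody 2 h at RT, then HRP secondary 1 h. Detection was ECL; blots are representative of three independent experiments.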

[9] = tested on: p50; test: Immunoblot analysis of p50; assay type: cell-based, human; settings: MIA PaCa-2; 24h; GEM 0.5 μM alone or with Nx 20 μg/mL
In short: as §2

[10] = tested on: Capan-2; test: Annexin V apoptosis assay, Capan-2; assay type: cell-based, human; settings: 24h, Nx 50 μg/mL, GEM 0.5 μM, alone or in combination
[11] = tested on: GEM-resistant BxPC-3 (GRB) cells; test: Proliferation assay, GEM-resistant BxPC-3; assay type: cell-based, human; settings: 24h

| IC50 [2] [µg/mL] | IC50 [4] [µg/mL] | IC50 [5] [µg/mL] | SMILES | IC20 [1] [µg/mL] | IC50 [1] [µg/mL] | IC20 [2] [µg/mL] | IC20 [3] [µg/mL] | IC50 [3] [µg/mL] | IC20 [4] [µg/mL] | IC20 [5] [µg/mL] | levels of pp65 [6] | proliferation of GRC cells compared to WT parental Capan-2 [7] | levels of p105 [8] | levels of p50 [9] | apoptosis induction (Annexin V) [10] | proliferation of GRB cells compared to WT parental BxPC-3 [11] |
| --- | --- | --- | --- | --- | --- | --- | --- | --- | --- | --- | --- | --- | --- | --- | --- | --- |
| ~5 | ~30 | ~25 | CCCCC[N+]12CCc3cc4c(cc3C1Cc1ccc(OC)c(OC)c1C2)OCO4.[Cl-] (centres unmarked) [Ber 2-4, 9,10-dimethoxy-7-pentyl-5,6,7,8,13,13a-hexahydro-[1,3]dioxolo[4,5-g]isoquinolino[3,2-a]isoquinolin-7-ium chloride] | ~5 | ~75 | ~1 | ~25 | ~75 | ~10 | ~5 | – | – | – | – | – | – |
| ~50 | ~20 | – | COc1ccc2c(c1OC)C[N+]1(Cc3ccc(Br)cc3)CCc3cc4c(cc3C1C2)OCO4.[Br-] (centres unmarked) [Ber 2-8, 7-(4-bromobenzyl)-9,10-dimethoxy-5,6,7,8,13,13a-hexahydro-[1,3]dioxolo[4,5-g]isoquinolino[3,2-a]isoquinolin-7-ium bromide] | – | – | ~5 | ~25 | ~50 | ~5 | – | – | – | – | – | – | – |
| ~50 | ~25 | ~25 | COc1ccc2cc3[n+](cc2c1OC)CCc1cc2c(cc1-3)OCO2 [Berberine] | ~5 | ~75 | ~2.5 | ~5 | ~75 | ~5 | ~5 | – | – | – | – | – | – |
| – | – | – | Nc1ccn([C@@H]2O[C@H](CO)[C@@H](O)C2(F)F)c(=O)n1 [GEM, gemcitabine] | – | – | – | – | – | – | – | induced | significantly higher level of tolerance | induced | induced | did not observe Annexin positive cells | significantly higher level of tolerance |
